High-throughput results as filed in PubChem.
RTF Ca sens inh: cardiac RTF calcium sensitivity inhibitors, primary screen, biochemical, IANBD-TnC fluorescence, EC70 calcium; Troponin I, cardiac muscle (Homo sapiens) + Troponin T, cardiac muscle (Homo sapiens) + …; inhibition, % at 7.15 µM; AID 493244, 2011; IANBD-labeled cardiac RTF, Ca2+ fluorescence; 340,000 compounds, 0.12% hits;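 active = inhibition above the mean inhibition of all tested compounds plus 3 SD, cut at about 17% in these data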;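 also: assay run at fixed EC70 calcium of 1.6 mM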
Mot1-301 SUMO: yeast Mot1-301 growth rescue at high temperature, primary screen, SUMOylation pathway inhibitor project, S. cerevisiae, ATP luminescence, 38.5C. growth rescue, % at 18.8 µM. 320,000 compounds, 1% hits. S. cerevisiae Mot1-301 growth rescue; percent above DMSO median, 100 means doubled;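 active = every valid replicate shows activation above 250% relative to neutral control wells; inactive = the rest, any valid replicate at or below 250%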;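 also: OY570 slx delta 5 strain wells were the positive control but not used for scaling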
Efflux pump mplx: inhibitors of Candida efflux pumps in yeast, primary screen, S. cerevisiae, Nile Red, multiplex | 330,000 compounds, 0.44% hits | inhibition, % at 10 µM | S. cerevisiae Candida pump triplex;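 active = plate passing quality check with inhibition over a set limit, or well fluorescence over plate mean plus 4 SD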;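 also: Nile Red retained in pooled yeast measured as flow cytometry median fluorescence; 0% = buffer negative control and 100% = Enniatin B positive control; higher means more Nile Red kept so more efflux inhibition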
RTF Ca sens act: cardiac RTF calcium sensitivity activators, primary screen, biochemical, IANBD-TnC fluorescence, EC20 calcium; 340,000 compounds, 0.24% hits; AID 493008, 2010; activation, % at 7.2 µM; IANBD-labeled TnC RTF fluorescence at EC20 calcium; 0% EC20 calcium, 100% full calcium;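 active = activation above the mean over all tested compounds plus 3 SD, cut at about 30% in these data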;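 also: rise in fluorescence read as greater calcium sensitivity of cardiac thin filaments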
ARNT TACC3 PPI: disruptors of ARNT/TACC3 protein interaction, primary screen, biochemical, AlphaScreen, single concentration. AID 623870, 2012. AlphaScreen His-ARNT PAS-B/GST-TACC3 binding, luminescence; TACC3 fragment carries E629A point mutation. Transforming acidic coiled-coil-containing protein 3 (Homo sapiens), Q9Y6A5. inhibition, % at 9.99 µM. 390,000 compounds, 0.66% hits;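 active = mean inhibition of replicates at least 50% and at least half of replicates each reaching 50%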;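 also: 0% = complete ARNT plus TACC3 wells and 100% = ARNT alone without TACC3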
UCH37 inh: inhibitors of human UCH37 deubiquitinase, primary screen, biochemical, Ub-AMC cleavage, fluorescence; 330,000 compounds, 0.33% hits; Ubiquitin carboxyl-terminal hydrolase isozyme L5 (Homo sapiens), Q9Y5K5; AID 588478, 2011; purified proteasome/UCH37; inhibition, % (test concentration not listed);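 active = mean inhibition over replicate wells above about 20%, limit read from the data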;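 also: 0% = compound-free wells with enzyme and 100% = wells lacking proteasome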
Target sequence (Q9Y5K5 whole entry, looked up): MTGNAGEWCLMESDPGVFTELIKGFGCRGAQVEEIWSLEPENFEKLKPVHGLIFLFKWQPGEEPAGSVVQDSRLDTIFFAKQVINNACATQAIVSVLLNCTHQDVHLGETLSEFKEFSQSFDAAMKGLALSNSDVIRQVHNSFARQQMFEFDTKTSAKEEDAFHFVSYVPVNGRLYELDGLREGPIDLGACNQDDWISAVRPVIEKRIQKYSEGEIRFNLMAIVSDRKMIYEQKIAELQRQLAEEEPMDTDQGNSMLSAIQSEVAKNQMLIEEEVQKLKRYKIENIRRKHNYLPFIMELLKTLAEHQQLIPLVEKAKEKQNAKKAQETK
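Material: Human UCH37 enzyme supplied as purified proteasome complex | Schedule: 30 min compound-proteasome preincubation then 25 min substrate reaction, room temperature | Detection: AMC fluorescence from Ub-AMC cleavage, excitation 355 nm, emission 460 nm | Benchmarks: Wells without proteasome as full block, compound-free enzyme plus substrate as uninhibited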
Cmpd fluor yeast: counter-screen for efflux pump inhibitors: compound fluorescence; S. cerevisiae AD/pABC3, flow cytometry; shares compounds with Efflux pump mplx; AID 588517; fluorescence ratio to DMSO, % at 10 µM; 1,700 compounds, 4% hits;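 active = fluorescence ratio to DMSO above its plate's cutoff, the plate mean ratio plus 5 SD, cut at about 210% in these data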;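 also: unstained yeast with no Nile Red so the signal is compound autofluorescence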
CaMdr1 efflux inh: inhibitors of Candida albicans Mdr1 efflux, confirmation, flow cytometry, singleplex, Cherry Pick1 set; shares compounds with Efflux pump mplx; S. cerevisiae AD/CaMDR1, Nile Red efflux; inhibition, % at 10 µM; 1,700 compounds, 1% hits; in the data active = inhibition above about 26%;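 also: 0% = DMSO vehicle and 100% = reference inhibitor; higher means more Nile Red retained so more efflux inhibition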
Cdr2 pump inh: inhibitors of Candida albicans Cdr2 efflux pump, confirmation, S. cerevisiae AD/CaCDR2, flow cytometry, cherry pick 1, singleplex. shares compounds with Efflux pump mplx. Nile Red retention ratio vs DMSO, % at 10 µM. Nile Red retention. 1,700 compounds, 4% hits; in the data active = Nile Red retention ratio vs DMSO above about 190%;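 also: higher ratio means more blocking of Cdr2 efflux of the dye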
Cdr1 pump inh: inhibitors of Candida albicans Cdr1 efflux pump, confirmation, S. cerevisiae AD/CaCDR1, flow cytometry, cherry pick 1, singleplex. shares compounds with Efflux pump mplx. Nile Red efflux. inhibition, % at 10 µM. 1,700 compounds, 1% hits. AID 588522, 2011;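 active = inhibition above the screen-wide mean plus twice its standard deviation, cut at about 32% in these data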
Numbers without * were called inactive. Rows were chosen to be rich in hits. Some 2.1% of all compounds tested hit in one or more screens of this group.

What do the screens show for `O=C1S/C(=C\C=C\c2ccco2)C(=O)N1c1ccc(O)cc1`?
RTF Ca sens inh: -9.4; Mot1-301 SUMO: -12.5; Efflux pump mplx: -0.2; RTF Ca sens act: 4.8; ARNT TACC3 PPI: 6.9; UCH37 inh: 6.6

Results for Cc1ccc(C)c(OCc2cc(C(=O)N(C)Cc3nccs3)no2)c1 ?
RTF Ca sens inh: -2.1; Mot1-301 SUMO: 5.4; Efflux pump mplx: -0.1; RTF Ca sens act: 3.3; ARNT TACC3 PPI: -0.9; UCH37 inh: 1.8; Cmpd fluor yeast: 181.6; CaMdr1 efflux inh: 1.2; Cdr2 pump inh: 110.2; Cdr1 pump inh: 1.2

Results for Cc1ccc2c(c1)CCCN2C(=O)C1CCCO1 (centres undefined) ?
RTF Ca sens inh: -3.0; Mot1-301 SUMO: -3.2; Efflux pump mplx: 14.4*; RTF Ca sens act: -4.6; ARNT TACC3 PPI: 7.0; UCH37 inh: -1.2; Cmpd fluor yeast: 102.5; CaMdr1 efflux inh: -0.2; Cdr2 pump inh: 99.6; Cdr1 pump inh: 0.2

What do the screens show for `COc1c(C)cc(Br)cc1C(=O)Nc1ccccc1N1CCN(C(=O)c2ccccc2)CC1`?
RTF Ca sens inh: -0.7; Mot1-301 SUMO: 14.8; Efflux pump mplx: 1.0*; RTF Ca sens act: 0.1; ARNT TACC3 PPI: 1.0; UCH37 inh: 1.8; Cmpd fluor yeast: 105.6; CaMdr1 efflux inh: -0.4; Cdr2 pump inh: 94.0; Cdr1 pump inh: -0.1

How did C(=NN1CCN(Cc2ccccc2)CC1)c1cccs1 do in these assays?
UCH37 inh: 1.4

Results for COc1ccc(CC(=O)O/N=C(\N)c2ccc(OC)cc2)cc1 ?
RTF Ca sens inh: -4.7; Mot1-301 SUMO: 4.9; Efflux pump mplx: -0.1; RTF Ca sens act: -1.8; ARNT TACC3 PPI: -14.1; UCH37 inh: 4.3; Cmpd fluor yeast: 113.2; CaMdr1 efflux inh: 0.0; Cdr2 pump inh: 112.3; Cdr1 pump inh: 0.1

What do the screens show for `CCCCCC(=O)N/N=C(\C)c1ccc(Cl)cc1`?
RTF Ca sens inh: -7.6; Mot1-301 SUMO: 19.9; Efflux pump mplx: 9.8*; RTF Ca sens act: -3.0; ARNT TACC3 PPI: 0.6; Cmpd fluor yeast: 111.1; CaMdr1 efflux inh: 0.0; Cdr2 pump inh: 97.5; Cdr1 pump inh: -0.1

What do the screens show for `CN1CCN(CCC(=O)Nc2ccccc2Cl)CC1`?
RTF Ca sens inh: -5.1; Mot1-301 SUMO: -9.0; Efflux pump mplx: -0.2; RTF Ca sens act: -4.4; ARNT TACC3 PPI: 8.0; UCH37 inh: 1.5

What do the screens show for `COc1ccc(C2/C(=C(\O)c3ccc4c(c3)OCCO4)C(=O)C(=O)N2CCCn2ccnc2)cc1` (centres undefined)?
RTF Ca sens inh: -4.5; Mot1-301 SUMO: 52.6; Efflux pump mplx: -0.3; RTF Ca sens act: -5.0; ARNT TACC3 PPI: 6.4; UCH37 inh: 12.7

Results for Cc1ccc(OCc2cc(C(=O)NCC(C)(C)N3CCOCC3)no2)cc1C ?
RTF Ca sens inh: -9.0; Mot1-301 SUMO: -14.8; Efflux pump mplx: 1.5; RTF Ca sens act: -3.3; ARNT TACC3 PPI: 4.4; UCH37 inh: 4.5; Cmpd fluor yeast: 98.2; CaMdr1 efflux inh: -0.1; Cdr2 pump inh: 97.7; Cdr1 pump inh: 0.8
